# Assay results reported in ChEMBL document CHEMBL4842325, “Lanosterol 14α-demethylase (CYP51)/histone deacetylase (HDAC) dual inhibitors for treatment of Candida tropicalis and Cryptococcus neoformans infections” (Eur J Med Chem, 2021).
# Active and inactive are the calls of the source. The rule behind the calls is not given here.
# How the values were obtained:
# Candida tropicalis [1] = test: Antifungal activity against Candida tropicalis 5008 infected in ICR mouse model assessed as reduction in fungal burden in kidney at 20 mg/kg, po administered once a day for 5 days; type: functional; settings: time 5 day
# How it was run: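 ICR mice given cyclophosphamide 100 mg/kg ip 24 h before infection, then infected iv with 1 × 10⁵ CFU C. tropicalis 5008 on day 0. Treatment started 24 h post infection: oral dosing once daily for 5 consecutive days, with saline and fluconazole control groups. Mice euthanized day 6. Kidney homogenates plated on SDA at 35 °C for 48 h and colonies counted for fungal burden. ANOVA between groups.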
# Cryptococcus neoformans [2] = test: Antifungal activity against fluconazole-sensitive Cryptococcus neoformans H99 assessed as inhibition of cell proliferation at 2 to 8 ug/ml measured for 48 hrs by time growth curve assay; type: functional, organism-based; settings: dose 2-8 µg/ml
# How it was run: (§1)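 Exponential-phase cells from YEPD resuspended in 3 mL fresh RPMI 1640 at 1 × 10⁵ cells/mL (C. tropicalis 5008) or 1 × 10⁶ cells/mL (C. neoformans H99). Compound at several concentrations; cultures shaken at 240 rpm, 30 °C. Growth read as OD₆₃₀ at 0, 6, 12, 24, 36 and 48 h. Done in triplicate.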
# Candida tropicalis [3] = test: Inhibition of CYP51 in Candida tropicalis 5008 assessed as ergosterol level at 4 ug/ml by GC-MS analysis (reference value: 84.91%); parameters: scale not given: the % may be the effect or the level left; settings: dose 4.0 µg/ml
# Cryptococcus neoformans [4] = test: Inhibition of biofilm formation in Cryptococcus neoformans H99 at 64 ug/ml incubated for 24 hrs by XTT reduction assay; type: functional
# How it was run: (§2)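 C. tropicalis 5008 or C. neoformans H99 from exponential YEPD culture diluted in RPMI 1640 to 1 × 10⁶ CFU/mL. Adhesion at 37 °C for 1.5 h. Results given as percent inhibition versus untreated wells. Three independent experiments, mean ± SD, t-test.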
# Candida tropicalis [5] = test: Downregulation of CDR1 mRNA expression in Candida tropicalis 5008 at 4 ug/ml measured after 24 hrs by qRT-PCR analysis; type: functional; settings: dose 4.0 µg/ml
# How it was run: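 Exponential-phase C. tropicalis 5008 inoculated into 10 mL YPD with compound at several concentrations, DMSO as blank control. Incubated 35 °C for 24 h. Total RNA isolated on columns and reverse-transcribed. Real-time RT-PCR with ACT1 as internal control. Mean of 3 independent assays ± SD.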
# Candida tropicalis [6] = test: Antifungal activity against fluconazole-resistant Candida tropicalis 5008 assessed as inhibition of cell proliferation at 8 ug/ml measured for 48 hrs by time growth curve assay; type: functional, organism-based; settings: dose 8.0 µg/ml; how it was run: as §1
# Cryptococcus neoformans [7] = test: microbe, parasite or virus in culture; type: functional; settings: H99, time 72 hrs
# Candida albicans [8] = test: microbe, parasite or virus in culture; type: functional; settings: 0304103
# Cryptococcus neoformans [9] = test: Downregulation of CAP64 gene expression in Cryptococcus neoformans H99 at 2 ug/ml measured after 24 hrs by qRT-PCR analysis; type: functional; settings: dose 2.0 µg/ml
# How it was run: (§3)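 Exponentially growing C. neoformans H99 inoculated into 50 mL YPD with compound and incubated 35 °C for 24 h. Cells ground in liquid nitrogen before total RNA isolation, then reverse transcription and real-time RT-qPCR. Means ± SD of three independent assays.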
# Candida tropicalis [10] = test: Inhibition of CYP51 in Candida tropicalis 5008 assessed as unknown sterol level at 4 ug/ml by GC-MS analysis (reference value: 6.48%); parameters: scale not given: the % may be the effect or the level left; settings: dose 4.0 µg/ml
# Candida tropicalis [11] = test: microbe, parasite or virus in culture; type: functional; settings: 5008, time 48 hrs
# Candida tropicalis [12] = test: Inhibition of biofilm formation in Candida tropicalis 5008 at 64 ug/ml incubated for 24 hrs by XTT reduction assay; type: functional; how it was run: as §2
# Cryptococcus neoformans [13] = test: Downregulation of HOS1 mRNA expression in Cryptococcus neoformans H99 at 2 ug/ml measured after 24 hrs by qRT-PCR analysis; type: functional; settings: dose 2.0 µg/ml; how it was run: as §3
# Cryptococcus neoformans [14] = test: Inhibition of CYP51 in Cryptococcus neoformans H99 assessed as lanosterol level at 4 ug/ml by GC-MS analysis; parameters: scale not given: the % may be the effect or the level left; settings: dose 4.0 µg/ml
# Candida albicans [15] = test: Antifungal activity against fluconazole-sensitive Candida albicans 10061 assessed as inhibition of fungal growth; type: functional
compound,measurement,setting,value
O=C(CCCCCCCOc1ccc(CN2CCN(CC(O)(Cn3cncn3)c3ccc(F)cc3F)CC2)cc1)NO (stereo not given),log(activity),Candida tropicalis [1],0.7
same,Activity,Cryptococcus neoformans [2],Active
same,Activity,Candida tropicalis [3],1.51%
same,inhibition at 64 µg/mL,Cryptococcus neoformans [4],70%
same,inhibition,Candida tropicalis [5],Active
same,Activity,Candida tropicalis [6],Active
same,MIC80,Cryptococcus neoformans [7],0.5 µg/mL
same,MIC80,Candida albicans [8],8 µg/mL
same,inhibition,Cryptococcus neoformans [9],inactive
same,Activity,Candida tropicalis [10],1.31%
same,MIC80,Candida tropicalis [11],0.5 µg/mL
same,inhibition at 64 µg/mL,Candida tropicalis [12],100%
same,inhibition,Cryptococcus neoformans [13],Active
same,Activity,Cryptococcus neoformans [14],9.59%
same,MIC80,Candida albicans [15],16 µg/mL
